{
  "source": "paper PMC5771842",
  "about": "(Nature chemical biology, 2018)",
  "key": {"MC99IIIBΔTat-Rev HIV-1": {"test_system": "MC99IIIBΔTat-Rev HIV-1", "assay": "HIV cytoprotection assay", "type": "cell-based", "settings": "CEM 1A2 tat/rev++ cells", "how_it_was_run": "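CEM 1A2 tat/rev++ cells, which die on HIV infection, grown in RPMI-1640 with 20% FBS, bicarbonate and antibiotic-antimycotic at 37°C, 5% CO2; 12,500 cells/well. Test compound added in DMSO, then HIV-1 MC99IIIBΔTat-Rev; 4-day incubation. MTT added for 1–2 h, formazan dissolved in DMSO, absorbance read at 590 nm. Triplicate per dose; infected, uninfected, media-only and AZT controls. IC50/CC50 estimated by eye.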"}, "[1]": {"test_system": "CEM 1A2 tat/rev++ T-cells", "assay": "HIV cytoprotection assay", "type": "cell-based, human", "settings": "CEM 1A2 T cells"}},
  "note": "“Also recorded” adds a separate entry of the source.",
  "data": [
    {"substance": "divamide C [Compound 3]", "values": [
      {"measurement": "anti-HIV activity (cytoprotection), in words", "setting": "MC99IIIBΔTat-Rev HIV-1", "result": "essentially inactive; also recorded: neither cytotoxic nor anti-HIV activities; also recorded: lacked any detectable cytoprotection"},
      {"measurement": "cytotoxicity, in words", "setting": "[1]", "result": "neither cytotoxic nor anti-HIV activities"}
    ]}
  ]
}
